In article PMC10725268 (CPT: Pharmacometrics & Systems Pharmacology, 2023):
Where a SMILES comes first, the peptide text is derived from it. Bridges are numbered along the chain shown (N, C = ends). [ ]: non-standard residue; d: D form. The star is where a group is joined. Heptanoyl(6-Me) = CC(C)CCCCC(=O)*; X1 = CC[C@H](C)CCCCC(=O)*; Dab = NCC[C@H](N)C(=O)O

Columns and labels:
[1] = tested on: critically ill patients; test: PMB-induced acute kidney injury; format: in vivo, human
Outline: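 ICU adults (>18 years) with MDR Gram-negative infection, given intravenous PMB (sulfate) for ≥2 days with plasma monitoring. Excluded: baseline serum creatinine >1.5 mg/dl or prior renal replacement. AKI (KDIGO) was a serum creatinine rise ≥0.3 mg/dl within 48 h, >1.5-fold within 7 days, or urine output <0.5 ml/kg/h for >6 h.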

[2] = tested on: critically ill patients; test: Clinical outcome during intravenous PMB treatment; format: in vivo, human
Outline: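 Single-centre ICU cohort, August 2020–July 2022: adults on intravenous PMB for ≥2 days with MDR Gram-negative infection. Excluded: baseline creatinine >1.5 mg/dl, prior renal replacement, or a changed maintenance dose. Prognosis and adverse events were taken from hospital records. AKI and non-AKI groups were compared by chi-square or Fisher's exact test.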

[3] = Estimation of PMB AUC0-24 from timed steady-state plasma concentrations; format: in vivo, human; conditions: mean ± SD; for AUC(0-t): human, iv, AUC0–24, trapezoidal area
[4] = tested on: patients receiving PMB; conditions: cited from earlier work
[5] = tested on: critically ill patients; format: in vivo, human
Outline: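 Intravenous dosing: 2.5 mg/kg loading dose (not all patients), then 2.5–3 mg/kg/day in two divided doses. After ≥48 h, mid-interval plasma concentration was sampled 6 h post-dose. Variables with p < 0.05 in univariate logistic regression entered forward-stepwise multivariate regression, with fit checked by Hosmer–Lemeshow. ROC cutoff was taken at the maximum Youden index. AKI probability came from a logistic equation on C1/2t.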

[6] = Steady-state plasma concentrations of PMB; format: in vivo; conditions: human, iv
Outline: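 Blood drawn after ≥48 h of dosing; peak taken immediately after infusion end. Samples centrifuged 885 g, 10 min; supernatant stored −80°C. PMB1 and PMB2 measured by UPLC-MS/MS on a C18 column (2.6 μm, 3.0 × 50 mm), 40°C, 0.3 ml/min. Gradient: 0.1% formic acid in water versus acetonitrile. Total PMB is the sum of PMB1 and PMB2.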

[7] = one-compartment model, AKI (n = 30)
[8] = one-compartment model, Non-AKI (n = 25)
[9] = one-compartment model, Overall (n = 55)

**Q.** Which results are given for `CC[C@H](C)CCCCC(=O)N[C@@H](CCN)C(=O)N[C@H](C(=O)N[C@@H](CCN)C(=O)N[C@H]1CCNC(=O)[C@H]([C@@H](C)O)NC(=O)[C@H](CCN)NC(=O)[C@H](CCN)NC(=O)[C@H](CC(C)C)NC(=O)[C@@H](Cc2ccccc2)NC(=O)[C@H](CCN)NC1=O)[C@@H](C)O` [PMB, polymyxin B] (X1-[Dab]T[Dab][Dab][Dab][dF]L[Dab][Dab]T; lactam 4-C)?
**A.** overall AKI incidence ([1]; 30 of 55 patients on intravenous PMB, KDIGO definition): 54.5%; patients who developed AKI on Day 3 ([1]; after PMB administration): 13.3%; patients who developed AKI within 7 days ([1]; share of the AKI group (n = 30)): 46.7%; 30-day mortality rate ([2]; AKI group): 46.7%; 30-day mortality rate ([2]; non-AKI group): 20%; AUC(0-t) ([3]; based on Cmin(B) and Cmax(B), AKI (n = 30)): 128 ± 36.2 µg·h/mL; AUC(0-t) ([3]; based on Cmin(B) and Cmax(B), Non-AKI (n = 25)): 102 ± 30.9 µg·h/mL; AUC(0-t) ([3]; based on Cmin(B) and Cmax(B), Overall (n = 55)): 116 ± 36 µg·h/mL; AUC(0-t) ([3]; based on Cmin(B), C1/2t(B), and Cmax(B), AKI (n = 30)): 110 ± 31.3 µg·h/mL; AUC(0-t) ([3]; based on Cmin(B), C1/2t(B), and Cmax(B), Non-AKI (n = 25)): 85.4 ± 24.4 µg·h/mL; AUC(0-t) ([3]; based on Cmin(B), C1/2t(B), and Cmax(B), Overall (n = 55)): 99.1 ± 30.8 µg·h/mL; AUC0–24, first-order pharmacokinetic equation, based on C1/2t(B) and Cmax(B) (AUC1/2t,max) [3, 7]: 103.7 ± 31.2 µg·h/mL; AUC0–24, first-order pharmacokinetic equation, based on Cmin(B) and C1/2t(B) [3, 7]: 100.7 ± 34.8 µg·h/mL; AUC0–24, first-order pharmacokinetic equation, based on Cmin(B) and Cmax(B) [3, 7]: 115.7 ± 35.1 µg·h/mL; AUC0–24, first-order pharmacokinetic equation, based on Cmin(B) and C1/2t(B) [3, 8]: 72.8 ± 21.2 µg·h/mL; AUC0–24, first-order pharmacokinetic equation, based on Cmin(B) and Cmax(B) [3, 8]: 90.2 ± 28.4 µg·h/mL; AUC0–24, first-order pharmacokinetic equation, based on Cmin(B) and C1/2t(B) [3, 9]: 88.1 ± 32.3 µg·h/mL; AUC0–24, first-order pharmacokinetic equation, based on Cmin(B) and Cmax(B) [3, 9]: 104.1 ± 34.4 µg·h/mL; trough concentration limit suggested to reduce the risk of AKI ([4]; ref 16 (Han et al.)): < 3.13 mg/L; nephrotoxicity compared with colistin ([4]; systematic review and meta-analysis): lower nephrotoxicity than colistin; optimal cutoff value of C1/2t for predicting PMB-induced AKI ([5]; ROC curve, Youden index, p = 0.002, 66.7% sensitivity, 72% specificity): 3.47 µg/mL; C1/2t at which the probability of AKI was >50% ([5]; univariate logistic regression, Equation 5): ≥ 3.24 mg/L

**Q.** With `CC(C)CCCCC(=O)N[C@@H](CCN)C(=O)N[C@H](C(=O)N[C@@H](CCN)C(=O)N[C@H]1CCNC(=O)[C@H]([C@@H](C)O)NC(=O)[C@H](CCN)NC(=O)[C@H](CCN)NC(=O)[C@H](CC(C)C)NC(=O)[C@@H](Cc2ccccc2)NC(=O)[C@H](CCN)NC1=O)[C@@H](C)O` [PMB2, polymyxin B2] ({Heptanoyl(6-Me)}-[Dab]T[Dab][Dab][Dab][dF]L[Dab][Dab]T; lactam 4-C) as the compound, how does the Cmax [6] read?
**A.** The Cmax was 1 µg/mL.

**Q.** For `CC[C@H](C)CCCCC(=O)N[C@@H](CCN)C(=O)N[C@H](C(=O)N[C@@H](CCN)C(=O)N[C@H]1CCNC(=O)[C@H]([C@@H](C)O)NC(=O)[C@H](CCN)NC(=O)[C@H](CCN)NC(=O)[C@H](CC(C)C)NC(=O)[C@@H](Cc2ccccc2)NC(=O)[C@H](CCN)NC1=O)[C@@H](C)O` [PMB1, polymyxin B1] (X1-[Dab]T[Dab][Dab][Dab][dF]L[Dab][Dab]T; lactam 4-C), which peak concentration above which the probability of AKI would be >50% ([4]; ref 17 (Deng et al.)) is on record?
**A.** The peak concentration above which the probability of AKI would be >50% was > 5.23 µg/mL.
